Source: ChEMBL document CHEMBL1146037, “Design and discovery of a novel dipeptidyl-peptidase IV (CD26)-based prodrug approach” (J Med Chem, 2006)
The source made the active and inactive calls. The calls are words filed in the database; no cut-off is given here.

Columns and labels:
CCRF-CEM [1] = assay: Antiviral activity against HIV2 assessed as inhibition of HIV2-induced cytopathicity in CEM cells; format: functional, cell-based
Method in brief: (§1)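 CEM and MT-4 cell cultures infected with HIV-1 or HIV-2, with compounds diluted into culture medium from DMSO stocks. Antiviral activity is read at day 4 post-infection and reported as EC50.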

MT4 [2] = assay: Antiviral activity against HIV2 assessed as inhibition of HIV2-induced cytopathicity in MT4 cells; format: functional, cell-based; method in brief: as §1
[3] = target: T1, CD26 (Dipeptidyl peptidase 4) (Homo sapiens, UniProt P27487); assay: Inhibition of CD26-catalyzed GlyPro-pNA hydrolysis at 100 uM; conditions: CD26 (dipeptidyl peptidase 4) enzyme, probe GlyPro-pNA
T1 sequence (P27487 whole entry): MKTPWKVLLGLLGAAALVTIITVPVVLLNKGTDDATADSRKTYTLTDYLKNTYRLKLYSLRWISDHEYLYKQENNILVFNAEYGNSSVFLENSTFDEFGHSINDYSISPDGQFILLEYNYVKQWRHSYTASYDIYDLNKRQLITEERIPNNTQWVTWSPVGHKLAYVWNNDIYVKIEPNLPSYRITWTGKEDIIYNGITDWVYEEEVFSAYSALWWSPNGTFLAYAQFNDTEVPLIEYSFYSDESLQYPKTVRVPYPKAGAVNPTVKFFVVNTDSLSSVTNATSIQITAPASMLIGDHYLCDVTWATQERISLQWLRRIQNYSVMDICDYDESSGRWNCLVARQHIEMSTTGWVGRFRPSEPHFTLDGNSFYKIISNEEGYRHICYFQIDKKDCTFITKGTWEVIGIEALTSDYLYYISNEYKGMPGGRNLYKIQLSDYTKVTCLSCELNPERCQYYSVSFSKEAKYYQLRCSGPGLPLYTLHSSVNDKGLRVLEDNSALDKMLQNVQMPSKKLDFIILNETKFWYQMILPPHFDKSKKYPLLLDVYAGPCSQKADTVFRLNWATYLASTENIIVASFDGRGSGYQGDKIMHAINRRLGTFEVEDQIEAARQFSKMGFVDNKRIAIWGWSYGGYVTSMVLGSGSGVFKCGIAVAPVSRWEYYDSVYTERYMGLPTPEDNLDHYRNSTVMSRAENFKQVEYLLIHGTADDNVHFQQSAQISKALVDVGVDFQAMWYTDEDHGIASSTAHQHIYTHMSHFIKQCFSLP

Bos taurus [4] = organism: Bos taurus; assay: Conversion of prodrug to parent drug NAP-TSAO-T catalyzed by bovin serum after 6 hrs; format: ADME, organism-based; conditions: cattle
Method in brief: (§2)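 Prodrug at 50 µM incubated at 37 °C with human or bovine serum diluted in PBS (5, 2.5, 1 or 0.5%). Samples are quenched in cold methanol and centrifuged, and the supernatant is run on reverse-phase RP-8 HPLC (phosphate/heptanesulfonate pH 3.2–acetonitrile gradient). Parent compound formed is quantified at 3, 6 or 24 h.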

[5] = target: T1, CD26 (Dipeptidyl peptidase 4); assay: Inhibition of CD26-catalyzed GlyPro-pNA hydrolysis at 20 uM; conditions: CD26 (dipeptidyl peptidase 4) enzyme, probe GlyPro-pNA
Dipeptidyl peptidase 4 [6] = target: T2, Dipeptidyl peptidase 4 (Homo sapiens, UniProt P27487); assay: Conversion of prodrug to parent drug NAP-TSAO-T catalyzed by CD26 after 1 hr; format: ADME; design: concentration or dose not given beside the values
T2 sequence (P27487 whole entry): as above

Homo sapiens [7] = organism: Homo sapiens; assay: Conversion of prodrug to parent drug NAP-TSAO-T catalyzed by 2.5% human serum after 6 hrs; format: ADME, organism-based; method in brief: as §2
CCRF-CEM [8] = assay: Antiviral activity against HIV1 assessed as inhibition of HIV1-induced cytopathicity in CEM cells; format: functional, cell-based; conditions: Homo sapiens; method in brief: as §1
[9] = target: Human immunodeficiency virus type 1 reverse transcriptase (Human immunodeficiency virus 1, UniProt Q72547); assay: Inhibition of recombinant HIV1 reverse transcriptase
Bos taurus [10] = organism: Bos taurus; assay: Conversion of prodrug to parent drug NAP-TSAO-T catalyzed by bovin serum after 24 hrs; format: ADME, organism-based; conditions: cattle; method in brief: as §2
Dipeptidyl peptidase 4 [11] = target: T2, Dipeptidyl peptidase 4; assay: Conversion of prodrug to parent drug NAP-TSAO-T catalyzed by CD26 after 4 hrs; format: ADME; design: concentration or dose not given beside the values
Homo sapiens [12] = organism: Homo sapiens; assay: Conversion of prodrug to parent drug NAP-TSAO-T catalyzed by 2.5% human serum after 3 hrs; format: ADME, organism-based; method in brief: as §2
CCRF-CEM [13] = assay: Antiproliferative activity against human CEM cell line; format: functional
Method in brief: (§3)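 Cytostatic assay: compounds made up as DMSO stocks and diluted in culture medium. CC50 is the concentration that inhibits MT-4 or CEM cell proliferation by 50%.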

MT4 [14] = assay: Antiviral activity against HIV1 assessed as inhibition of HIV1-induced cytopathicity in MT4 cells; format: functional, cell-based; conditions: Homo sapiens; method in brief: as §1
Dipeptidyl peptidase 4 [15] = target: T2, Dipeptidyl peptidase 4; assay: Conversion of prodrug to parent drug NAP-TSAO-T catalyzed by CD26 after 24 hrs; format: ADME; design: concentration or dose not given beside the values
MT4 [16] = assay: Antiproliferative activity against human MT4 cell line; format: functional; method in brief: as §3

inhibition at 100 µM [3]: 70%
Activity (Bos taurus [4]): 20%
inhibition at 20 µM [5]: 50%
Activity (Dipeptidyl peptidase 4 [6]): 37%
Activity (Homo sapiens [7]): 50%
EC50 (CCRF-CEM [8]): 0.13 µM
IC50 [9]: 6.6 µM
Activity (Bos taurus [10]): 50%
Activity (Dipeptidyl peptidase 4 [11]): 62%
Activity (Homo sapiens [12]): 30%
Activity (Dipeptidyl peptidase 4 [15]): 61%
Structure (SMILES): Cc1cn(C2OC(CO[Si](C)(C)C(C)(C)C)C3(OS(=O)(=O)C=C3N)C2O[Si](C)(C)C(C)(C)C)c(=O)n(CCCNC(=O)[C@@H]2CCCN2C(=O)[C@@H](N)C(C)C)c1=O (stereo partly specified)
Activity (CCRF-CEM [1]): inactive
Activity (MT4 [2]): inactive
CC50 (CCRF-CEM [13]): 10 µM
EC50 (MT4 [14]): 0.3 µM
CC50 (MT4 [16]): 11 µM
